Laboratory results taken from ChEMBL document CHEMBL2390929, “New nitric oxide donating 1,2,4-triazole/oxime hybrids: synthesis, investigation of anti-inflammatory, ulceroginic liability and antiproliferative activities” (Bioorg Med Chem, 2013).

How the values were obtained:
DU-145 = test: Cytotoxicity against human DU145 cells assessed as cell growth at 10^-5 M after 48 hrs by SRB assay; type: functional; conditions: DU-145, 48 h, read-out: Activity
Method in brief: (§1)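 NCI 60-cell-line primary one-dose screen across nine tumour subpanels. Compound added at a single concentration of 10^-5 M and cultures incubated 48 h. Endpoint was sulforhodamine B protein staining read spectrophotometrically, with growth expressed as percent of untreated control cells.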

Rattus norvegicus [1] = test: Antiinflammatory activity in albino rat assessed as inhibition of carrageenan-induced paw edema at 0.28 mmol/kg, po after 5 hrs relative to control; type: functional
Method in brief: (§2)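 Adult male albino rats (120–140 g), four per group, fasted 24 h with water allowed. Test agent suspended in 0.5% w/v aqueous CMC and given orally at 0.28 mmol/kg; controls received CMC alone. After 30 min, 0.1 mL fresh 1% carrageenan in saline was injected subplantar into the right hind paw and saline into the left. Paw thickness was measured by Vernier caliper; % inhibition = [(VR−VL)control − (VR−VL)treated]/(VR−VL)control ×100. Mean ± SEM, one-way ANOVA.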

Malme-3M = test: Cytotoxicity against human MALME-3M cells assessed as cell growth at 10^-5 M after 48 hrs by SRB assay; type: functional; conditions: read-out: Activity; method in brief: as §1
NCI-H460 = test: Cytotoxicity against human NCI-H460 cells assessed as cell growth at 10^-5 M after 48 hrs by SRB assay; type: functional; conditions: NCI-H460, 48 h, read-out: Activity; method in brief: as §1
SK-OV-3 = test: Cytotoxicity against human SKOV3 cells assessed as cell growth at 10^-5 M after 48 hrs by SRB assay; type: functional; conditions: SK-OV-3, 48 h, read-out: Activity
Method in brief: (§3)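 NCI-60 one-dose screen across nine tumour subpanels. Each agent added once at 10^-5 M, cultures incubated 48 h. Endpoint is sulforhodamine B protein staining read spectrophotometrically. Output is percent growth of treated cells relative to untreated controls.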

[2] = Induction of nitric oxide release in phosphate buffer at pH 7.4 at 0.1 mM after 4 hrs by Griess method in presence of 0.5 mM of N-acetylcysteine; type: physicochemical; conditions: pH 7.4, 4 h, 100 µM
Method in brief: (§4)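 Compound in DMF diluted to final 10^-4 M in 1:1 50 mM phosphate buffer pH 7.4/MeOH with 5×10^-4 M N-acetylcysteine, 37 °C. Aliquot mixed with Griess reagent, 10 min at room temperature, A546 read. Nitrite quantified against sodium nitrite standards (10–80 nmol/mL); NO expressed as mol/mol. n = 4 reaction mixtures per compound.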

K562 = test: Cytotoxicity against human K562 cells assessed as cell growth at 10^-5 M after 48 hrs by SRB assay; type: functional; conditions: K562, 48 h, read-out: Activity; method in brief: as §1
SK-MEL-2 = test: Cytotoxicity against human SK-MEL-2 cells assessed as cell growth at 10^-5 M after 48 hrs by SRB assay; type: functional; conditions: SK-MEL-2, 48 h, read-out: Activity; method in brief: as §1
Hs-578T = test: Cytotoxicity against human Hs578T cells assessed as cell growth at 10^-5 M after 48 hrs by SRB assay; type: functional; conditions: read-out: Activity; method in brief: as §1
HCC 2998 = test: Cytotoxicity against human HCC2998 cells assessed as cell growth at 10^-5 M after 48 hrs by SRB assay; type: functional; conditions: HCC 2998, 48 h, read-out: Activity; method in brief: as §1
Rattus norvegicus [3] = test: Gastrointestinal toxicity in albino rat assessed as ulcer index at 0.28 mmol/kg, po (reference value: 0.60 +/- 0.05); type: organism-based; conditions: in vivo
NCI/ADR-RES = test: Cytotoxicity against human NCI/ADR-RES cells assessed as cell growth at 10^-5 M after 48 hrs by SRB assay; type: functional; conditions: read-out: Activity; method in brief: as §1
U-251 = test: Cytotoxicity against human U251 cells assessed as cell growth at 10^-5 M after 48 hrs by SRB assay; type: functional; conditions: U-251, 48 h, read-out: Activity; method in brief: as §3
Rattus norvegicus [4] = test: Antiinflammatory activity in albino rat assessed as inhibition of carrageenan-induced paw edema at 0.28 mmol/kg, po after 4 hrs relative to control; type: functional; method in brief: as §2
MOLT-4 = test: Cytotoxicity against human MOLT4 cells assessed as cell growth at 10^-5 M after 48 hrs by SRB assay; type: functional; conditions: MOLT-4, 48 h, read-out: Activity; method in brief: as §1
A498 = test: Cytotoxicity against human A498 cells assessed as cell growth at 10^-5 M after 48 hrs by SRB assay; type: functional; conditions: A498, 48 h, read-out: Activity; method in brief: as §1
UACC-62 = test: Cytotoxicity against human UACC62 cells assessed as cell growth at 10^-5 M after 48 hrs by SRB assay; type: functional; conditions: UACC-62, 48 h, read-out: Activity; method in brief: as §3
OVCAR-8 = test: Cytotoxicity against human OVCAR8 cells assessed as cell growth at 10^-5 M after 48 hrs by SRB assay; type: functional; conditions: OVCAR-8, 48 h, read-out: Activity; method in brief: as §1
SR = test: Cytotoxicity against human SR cells assessed as cell growth at 10^-5 M after 48 hrs by SRB assay; type: functional; conditions: read-out: Activity; method in brief: as §3
SW-620 = test: Cytotoxicity against human SW620 cells assessed as cell growth at 10^-5 M after 48 hrs by SRB assay; type: functional; conditions: SW-620, 48 h, read-out: Activity; method in brief: as §3
SK-MEL-28 = test: Cytotoxicity against human SK-MEL-28 cells assessed as cell growth at 10^-5 M after 48 hrs by SRB assay; type: functional; conditions: SK-MEL-28, 48 h, read-out: Activity; method in brief: as §3
IGROV-1 = test: Cytotoxicity against human IGROV1 cells assessed as cell growth at 10^-5 M after 48 hrs by SRB assay; type: functional; conditions: IGROV-1, 48 h, read-out: Activity; method in brief: as §1
NCI-H23 = test: Cytotoxicity against human NCI-H23 cells assessed as cell growth at 10^-5 M after 48 hrs by SRB assay; type: functional; conditions: NCI-H23, 48 h, read-out: Activity; method in brief: as §1
A549 = test: Cytotoxicity against human A549 cells assessed as cell growth at 10^-5 M after 48 hrs by SRB assay; type: functional; conditions: A549, 48 h, read-out: Activity; method in brief: as §1
786-0 = test: Cytotoxicity against human 786-0 cells assessed as cell growth at 10^-5 M after 48 hrs by SRB assay; type: functional; conditions: 786-0, 48 h, read-out: Activity; method in brief: as §1
NCI-H522 = test: Cytotoxicity against human NCI-H522 cells assessed as cell growth at 10^-5 M after 48 hrs by SRB assay; type: functional; conditions: NCI-H522, 48 h, read-out: Activity; method in brief: as §1
[5] = Induction of nitric oxide release in phosphate buffer at pH 7.4 at 0.1 mM after 6 hrs by Griess method in presence of 0.5 mM of N-acetylcysteine; type: physicochemical; conditions: pH 7.4, 6 h, 100 µM; method in brief: as §4
BT-549 = test: Cytotoxicity against human BT549 cells assessed as cell growth at 10^-5 M after 48 hrs by SRB assay; type: functional; conditions: BT-549, 48 h, read-out: Activity; method in brief: as §1
OVCAR-5 = test: Cytotoxicity against human OVCAR5 cells assessed as cell growth at 10^-5 M after 48 hrs by SRB assay; type: functional; conditions: OVCAR-5, 48 h, read-out: Activity; method in brief: as §1
CAKI-1 = test: Cytotoxicity against human CAKI-1 cells assessed as cell growth at 10^-5 M after 48 hrs by SRB assay; type: functional; conditions: CAKI-1, 48 h, read-out: Activity; method in brief: as §1

Structure (SMILES)	growth at 10 µM (DU-145) [%]	inhibition in vivo at 280 µmol/kg (Rattus norvegicus [1]) [%]	growth at 10 µM (Malme-3M) [%]	growth at 10 µM (NCI-H460) [%]	growth at 10 µM (SK-OV-3) [%]	Activity [2] [mol/mol]	growth at 10 µM (K562) [%]	growth at 10 µM (SK-MEL-2) [%]	growth at 10 µM (Hs-578T) [%]	growth at 10 µM (HCC 2998) [%]	UI (Rattus norvegicus [3])	growth at 10 µM (NCI/ADR-RES) [%]	growth at 10 µM (U-251) [%]	inhibition in vivo at 280 µmol/kg (Rattus norvegicus [4]) [%]	growth at 10 µM (MOLT-4) [%]	growth at 10 µM (A498) [%]	growth at 10 µM (UACC-62) [%]	growth at 10 µM (OVCAR-8) [%]	growth at 10 µM (SR) [%]	growth at 10 µM (SW-620) [%]	also measured
COc1ccc(-c2nnc(SC/C(=N/O)c3ccccc3)n2-c2ccccc2)cc1OC	114	78	93.7	114	103	0.19	88.7	116	105	114	5.71	93.2	101	81	81.8	94.2	89.5	90.7	85.1	110	growth at 10 µM (SK-MEL-28): 113%; growth at 10 µM (IGROV-1): 106%; growth at 10 µM (NCI-H23): 98%; growth at 10 µM (A549): 90.1%; growth at 10 µM (786-0): 102%; growth at 10 µM (NCI-H522): 88.8%; Activity [5]: 0.17 mol/mol; growth at 10 µM (BT-549): 92.4%; growth at 10 µM (OVCAR-5): 100%; growth at 10 µM (CAKI-1): 98.4%
COc1cc(-c2nnc(SC/C(=N/O)c3ccccc3)n2-c2ccccc2)cc(OC)c1OC	123	68	95.3	110	110	0.14	85.2	98.3	103	108	5.52	98.8	94.1	76	81.7	98.4	84	98.3	74.8	114	growth at 10 µM (SK-MEL-28): 90.3%; growth at 10 µM (IGROV-1): 99%; growth at 10 µM (NCI-H23): 92.5%; growth at 10 µM (A549): 94.7%; growth at 10 µM (786-0): 94.7%; growth at 10 µM (NCI-H522): 82.1%; Activity [5]: 0.15 mol/mol; growth at 10 µM (BT-549): 85.3%; growth at 10 µM (OVCAR-5): 115%; growth at 10 µM (CAKI-1): 79%
C=CCn1c(SC/C(=N\O)c2ccccc2)nnc1-c1ccc(OC)c(OC)c1	114	69	92.5	105	110	0.17	90.8	100	97.3	100	1.82	93	94.2	78	85.3	97.4	99.9	96.8	109	104	growth at 10 µM (SK-MEL-28): 99%; growth at 10 µM (IGROV-1): 97.6%; growth at 10 µM (NCI-H23): 91.5%; growth at 10 µM (A549): 98.1%; growth at 10 µM (786-0): 119%; growth at 10 µM (NCI-H522): 89%; Activity [5]: 0.13 mol/mol; growth at 10 µM (BT-549): 124%; growth at 10 µM (OVCAR-5): 107%; growth at 10 µM (CAKI-1): 90%
CCn1c(SC/C(=N/O)c2ccccc2)nnc1-c1ccccc1	107	71	98.7	102	89.7	0.13	86	108	101	96.6	1.78	103	102	73	94.8	69.3	86.2	111	94.8	98.7	growth at 10 µM (SK-MEL-28): 106%; growth at 10 µM (IGROV-1): 106%; growth at 10 µM (NCI-H23): 103%; growth at 10 µM (A549): 101%; growth at 10 µM (786-0): 105%; growth at 10 µM (NCI-H522): 112%; Activity [5]: 0.13 mol/mol; growth at 10 µM (BT-549): 115%; growth at 10 µM (OVCAR-5): 96.8%; growth at 10 µM (CAKI-1): 89%
